Active and inactive are the calls of the source.
Key:
Mus musculus [1] = test: Hypothermic activity in Harlan ICR mouse assessed as change in rectal temperature at 83 umol/kg, iv at 30 mins; assay type: functional
In short: (§1)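 Male ICR mice, n = 6 per dose. Single probe dose iv in emulphor–ethanol–saline 1:1:18. Rectal temperature taken with a thermistor probe at 25 mm depth before dosing and at 30 min. Result given as change from pre-injection value (°C).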

Mus musculus [2] = test: Locomotor activity in Harlan ICR mouse assessed as inhibition of activity level at 83 umol/kg, iv from 5 to 15 mins by spontaneous locomotor activity test relative to vehicle treated control; assay type: functional
In short: (§2)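 Male ICR mice, n = 6 per dose, single probe dose iv in emulphor–ethanol–saline 1:1:18. Photocell beam interruptions recorded over 10 min, at 5–15 min after dosing. Result given as % inhibition relative to the vehicle group.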

Mus musculus [3] = test: Induction of catalepsy in Harlan ICR mouse at 83 umol/kg, iv at 40 mins measured for 5 mins by ring immobility test; assay type: functional
In short: (§3)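 Male ICR mice given a single iv probe dose in emulphor–ethanol–saline 1:1:18. At 40 min placed on a 5.5 cm ring raised 16 cm and observed for 5 min by blinded raters. Up to 5 escapes allowed; mice escaping before 2.5 min excluded. Immobility index = time motionless / 300 s × 100.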

Mus musculus [4] = test: Antinociceptive activity in Harlan ICR mouse assessed as latency to heat-induced tail flicking at 83 umol/kg, iv at 20 mins relative to control; assay type: functional
Cannabinoid receptor 2 = Cannabinoid receptor 2 (Homo sapiens, UniProt P34972); test: Displacement of [3H]CP55940 from human CB2 receptor expressed in CHO cells after 1 hr by liquid scintillation spectrophotometry; assay type: cell-based
Cannabinoid receptor 2, sequence (P34972 whole entry): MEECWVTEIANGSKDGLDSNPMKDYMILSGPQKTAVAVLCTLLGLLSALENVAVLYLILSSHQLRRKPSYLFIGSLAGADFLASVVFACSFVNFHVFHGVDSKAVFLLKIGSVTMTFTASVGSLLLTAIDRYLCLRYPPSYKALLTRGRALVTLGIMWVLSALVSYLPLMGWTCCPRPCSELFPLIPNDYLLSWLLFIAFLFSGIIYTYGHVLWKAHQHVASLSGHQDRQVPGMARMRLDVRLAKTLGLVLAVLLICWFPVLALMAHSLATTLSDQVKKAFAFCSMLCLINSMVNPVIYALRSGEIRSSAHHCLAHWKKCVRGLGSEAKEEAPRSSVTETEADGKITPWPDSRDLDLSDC
In short: (§4)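 Membranes (50 µg) from CHO cells stably expressing human CB2, cultured in DMEM/10% fetal calf serum. Incubated with 0.5 nM [3H]CP55,940 and test compound at 1 nM–10 µM with BSA (5 mg/mL), 1 h at 30 °C. Nonspecific binding defined with excess unlabelled CP55,940. GF/B filtration, then scintillation counting.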

Homo sapiens = species on record: Homo sapiens; test: Selectivity ratio of Ki for human CB1 receptor to Ki for human CB2 receptor
Cannabinoid receptor 1 [5] = molecular target: T1, Cannabinoid receptor 1 (Homo sapiens, UniProt P21554); test: Displacement of [3H]CP55940 from human CB1 receptor expressed in HEK293 cells after 1 hr by liquid scintillation spectrophotometry; assay type: cell-based
T1 sequence (P21554 whole entry): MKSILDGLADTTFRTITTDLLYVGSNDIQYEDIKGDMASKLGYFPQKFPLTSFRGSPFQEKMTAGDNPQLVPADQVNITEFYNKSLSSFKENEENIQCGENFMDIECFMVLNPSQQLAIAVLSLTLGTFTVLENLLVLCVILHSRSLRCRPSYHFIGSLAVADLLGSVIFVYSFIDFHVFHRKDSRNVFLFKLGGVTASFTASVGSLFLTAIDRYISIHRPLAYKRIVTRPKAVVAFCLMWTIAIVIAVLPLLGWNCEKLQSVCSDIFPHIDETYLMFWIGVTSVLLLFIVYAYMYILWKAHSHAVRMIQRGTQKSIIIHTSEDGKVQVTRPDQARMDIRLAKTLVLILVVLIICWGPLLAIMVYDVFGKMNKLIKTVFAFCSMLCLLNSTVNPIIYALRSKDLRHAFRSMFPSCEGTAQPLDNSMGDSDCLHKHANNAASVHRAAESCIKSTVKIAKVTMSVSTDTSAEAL
In short: as §4, with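 “HEK-293” for “CHO”, “CB1,” for “CB2,”, “FBS.” for “fetal calf serum.”, “µM in buffer” for “µM”, “Filtered through GF/B,” for “GF/B filtration,”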

Mus musculus [6] = test: Locomotor activity in iv dosed Harlan ICR mouse from 5 to 15 mins by spontaneous locomotor activity test; assay type: functional
Mus musculus [7] = test: Induction of catalepsy in iv dosed Harlan ICR mouse at 40 mins measured for 5 mins by ring immobility test; assay type: functional
Mus musculus [8] = test: Antinociceptive activity in iv dosed Harlan ICR mouse assessed as latency to heat-induced tail flicking at 20 mins; assay type: functional
In short: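 Male ICR mice, 18–25 g, n = 6 per dose. Multiple doses iv by tail vein in emulphor–ethanol–saline 1:1:18. Tail-flick latency at 20 min, 10 s cutoff, expressed as %MPE.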

Mus musculus [9] = test: Hypothermic activity in iv dosed Harlan ICR mouse assessed as change in rectal temperature at 30 mins; assay type: functional; conditions: 0.5 h
Mus musculus [10] = species on record: Mus musculus; test: Induction of catalepsy in mouse by ring immobility test; assay type: functional
Mus musculus [11] = test: Locomotor activity in Harlan ICR mouse assessed as inhibition of activity level at 77 umol/kg, iv from 5 to 15 mins by spontaneous locomotor activity test relative to vehicle treated control; assay type: functional; in short: as §2
Mus musculus [12] = test: Antinociceptive activity in Harlan ICR mouse assessed as latency to heat-induced tail flicking at 77 umol/kg, iv at 20 mins relative to control; assay type: functional
Mus musculus [13] = test: Induction of catalepsy in Harlan ICR mouse at 77 umol/kg, iv at 40 mins measured for 5 mins by ring immobility test; assay type: functional; in short: as §3
Mus musculus [14] = test: Hypothermic activity in Harlan ICR mouse assessed as change in rectal temperature at 77 umol/kg, iv at 30 mins; assay type: functional; in short: as §1
Mus musculus [15] = test: Antinociceptive activity in Harlan ICR mouse assessed as latency to heat-induced tail flicking at 30 mg/kg, iv at 20 mins in the presence of rimonabant; assay type: functional, organism-based; design: dose 30 mg/kg
Mus musculus [16] = test: Hypothermic activity in Harlan ICR mouse assessed as change in rectal temperature at 30 mg/kg, iv at 30 mins in the presence of rimonabant; assay type: functional, organism-based; design: dose 30 mg/kg
Mus musculus [17] = test: Locomotor activity in Harlan ICR mouse at 30 mg/kg, iv from 5 to 15 mins by spontaneous locomotor activity test in the presence of rimonabant; assay type: functional, organism-based; design: dose 30 mg/kg
Cannabinoid receptor 1 [18] = molecular target: T1, Cannabinoid receptor 1; test: Activation of human CB1 receptor expressed in HEK293 cells assessed as [35S]GTPgamma binding after 90 mins by liquid scintillation spectrophotometry relative to CP55940; assay type: functional, cell-based
In short: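 Membranes from HEK-293 cells stably expressing human CB1, pelleted at 50,000g and taken up in Tris-HCl pH 7.4 with MgCl2, EGTA and NaCl. 10 µg protein with BSA, 20 µM GDP, 0.1 nM [35S]GTPγS and graded test concentrations, 90 min at 30 °C. 2 µM CP55,940 run as internal standard; basal without agonist, nonspecific with 10 µM GTPγS. Filtration, then scintillation counting.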

Mus musculus [19] = test: Induction of catalepsy in Harlan ICR mouse at 30 mg/kg, iv 40 mins measured for 5 mins by ring immobility test in the presence of rimonabant; assay type: functional, organism-based; design: dose 30 mg/kg
Mus musculus [20] = test: Hypothermic activity in Harlan ICR mouse assessed as change in rectal temperature at 74 umol/kg, iv at 30 mins; assay type: functional; in short: as §1
Mus musculus [21] = test: Antinociceptive activity in Harlan ICR mouse assessed as latency to heat-induced tail flicking at 74 umol/kg, iv at 20 mins relative to control; assay type: functional
Mus musculus [22] = test: Locomotor activity in Harlan ICR mouse assessed as inhibition of activity level at 74 umol/kg, iv from 5 to 15 mins by spontaneous locomotor activity test relative to vehicle treated control; assay type: functional; in short: as §2

Compound	Ki (Cannabinoid receptor 2) [µM]	Ratio Ki (Homo sapiens)	Ki (Cannabinoid receptor 1 [5]) [µM]	ED50 (Mus musculus [6]) [µmol/kg]	ED50 (Mus musculus [8]) [µmol/kg]	ED50 (Mus musculus [9]) [µmol/kg]	further results
CCCn1c(C)c(C(=O)c2ccc(Cl)c3ccccc23)c2ccccc21	0.022	9	0.187	–	–	–	Activity (Mus musculus [1]): -5.4%; inhibition in vivo at 83 µmol/kg (Mus musculus [2]): 70%; Activity (Mus musculus [3]): 70%; Activity (Mus musculus [4]): 100%
CCCCCn1cc(C(=O)c2cccc3cccc(I)c23)c2ccccc21	0.0033	22	0.073	1.8	1.3	6.4	ED50 (Mus musculus [7]): 3.6 µmol/kg
CCCCCc1cc(O)c2c(c1)OC(C)(C)[C@@H]1CCC(C)=C[C@@H]21 [DRONABINOL]	–	–	–	3.2	–	–	–
CCCCCn1cc(C(=O)c2cccc3ccccc23)c2ccccc21	–	3.2	–	0.44	0.09	1.7	ED50 (Mus musculus [10]): 3 µmol/kg
CCCn1cc(C(=O)c2ccc(Br)c3ccccc23)c2ccccc21	0.027	6	0.161	–	–	–	inhibition in vivo at 77 µmol/kg (Mus musculus [11]): 71%; Activity (Mus musculus [12]): 75%; Activity (Mus musculus [13]): 26%; Activity (Mus musculus [14]): -3.9%
CCCn1c(C)c(C(=O)c2ccc(F)c3ccccc23)c2ccccc21	0.038	14	0.53	9.6	11.9	30.1	Activity (Mus musculus [15]): inactive; Activity (Mus musculus [16]): inactive; ED50 (Mus musculus [7]): 23.2 µmol/kg; Activity (Mus musculus [17]): inactive; Emax (Cannabinoid receptor 1 [18]): 59%; Activity (Mus musculus [19]): inactive
CCCn1cc(C(=O)c2cccc3cccc(Br)c23)c2ccccc21	0.192	> 52	> 10	–	–	–	inhibition in vivo at 77 µmol/kg (Mus musculus [11]): 76%; Activity (Mus musculus [12]): 9%; Activity (Mus musculus [13]): 5%; Activity (Mus musculus [14]): -2%
CCCCCn1c(C)c(C(=O)c2cccc3cccc(Cl)c23)c2ccccc21	0.019	6.1	0.116	–	–	–	inhibition in vivo at 77 µmol/kg (Mus musculus [11]): 84%; Activity (Mus musculus [12]): 100%; Activity (Mus musculus [13]): 86%; Activity (Mus musculus [14]): -5.5%
CCCn1c(C)c(C(=O)c2cccc3cccc(Cl)c23)c2ccccc21	0.174	> 57	> 10	–	–	–	Activity (Mus musculus [1]): -2.3%; inhibition in vivo at 83 µmol/kg (Mus musculus [2]): 70%; Activity (Mus musculus [3]): 15%; Activity (Mus musculus [4]): 42%
CCCCCn1cc(C(=O)c2ccc(Br)c3ccccc23)c2ccccc21	0.0011	1	0.0012	–	–	–	–
CCCn1c(C)c(C(=O)c2ccc(Br)c3ccccc23)c2ccccc21	0.031	12	0.373	–	–	–	Activity (Mus musculus [20]): -5%; Activity (Mus musculus [21]): 96%; inhibition in vivo at 74 µmol/kg (Mus musculus [22]): 80%
CCCCCn1c(C)c(C(=O)c2ccc(F)c3ccccc23)c2ccccc21	0.0022	6	0.014	0.38	0.48	0.54	ED50 (Mus musculus [7]): 0.99 µmol/kg
CCCCCn1c(C)c(C(=O)c2ccc(Br)c3ccccc23)c2ccccc21	0.0028	5	0.014	–	–	–	–

Reference: ChEMBL document CHEMBL2203189, “Synthesis and pharmacology of 1-alkyl-3-(1-naphthoyl)indoles: steric and electronic effects of 4- and 8-halogenated naphthoyl substituents” (Bioorg Med Chem, 2012)
